Columns and labels:
[1] = target: Aldo-keto reductase family 1 member B1 (Bos taurus) (UniProt P16116); test: In vitro inhibition of aldose reductase in partially purified bovine lens preparation at a concentration of 10e -7M.
Method in brief: (§1)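 Enzyme from bovine lens, partially purified by the cited method with the final chromatographic step omitted. DL-Glyceraldehyde was the substrate. Test compounds were run in duplicate at 1×10⁻⁵, 1×10⁻⁶, 1×10⁻⁷ or 4×10⁻⁸ M. Values are % inhibition of enzymatic activity.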

[2] = system: Rattus norvegicus; test: In vivo inhibition of galactitol accumulation in the sciatic nerve of rats fed 20% galactose for 4 day at 97 mg/kg/day dose; assay type: functional
[3] = system: Rattus norvegicus; test: In vivo inhibition of galactitol accumulation in the diaphragm of rats fed 20% galactose for 4 day at 97 mg/kg/day dose; assay type: functional
Method in brief: (§2)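 Male Sprague-Dawley rats (50–70 g) in groups of six were fed chow with 20% (w/w) galactose. Controls received 20% glucose instead. Test compound was mixed into the diet, and dose was calculated from actual food intake. Rats were killed by decapitation after 4 days. Result is % lowering of tissue galactitol versus galactose-fed controls, as the mean of six animals, compared by Dunnett's multiple comparison.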

[4] = target: Aldo-keto reductase family 1 member B1 (Bos taurus) (UniProt P16116); test: In vitro inhibition of aldose reductase in partially purified bovine lens preparation at a concentration of 4*10e -8M.; method in brief: as §1
[5] = system: Rattus norvegicus; test: In vivo inhibition of galactitol accumulation in the diaphragm of rats fed 20% galactose for 4 day at 90 mg/kg/day dose; assay type: functional; method in brief: as §2
[6] = system: Rattus norvegicus; test: In vivo inhibition of galactitol accumulation in the sciatic nerve of rats fed 20% galactose for 4 day at 95 mg/kg/day dose; NS= No Significant inhibition of polyol accumulation; assay type: functional, organism-based

| inhibition [1] | inhibition [4] | Compound | Lowering [2] | Lowering [3] | Lowering [5] | Lowering [6] |
| --- | --- | --- | --- | --- | --- | --- |
| 83% | 64% | O=C(O)Cn1c(=O)c2cc(I)ccc2n(Cc2ccc(Br)cc2F)c1=O | 64% | 83% |  |  |
| 51% | 23% | O=C(O)CN1CN(Cc2ccc(Br)cc2F)c2ccc(Cl)cc2C1=O |  |  | 38% | Not significant |

Reference: ChEMBL document CHEMBL1125678, “Quinazolineacetic acids and related analogues as aldose reductase inhibitors” (J Med Chem, 1991)
